System: MS2 coat protein
Test: apparent Kd, MS2 coat protein; higher = weaker binding; RNA-MaP array; FMN 200 µM where present
How it was run: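 Binding was read on Illumina sequencing-chip clusters where stalled E. coli RNA polymerase had transcribed each design. A titration of SNAP-549-labelled MS2 coat protein began at 0.7 or 1.5 nM and doubled to 3 µM, once without ligand and once with constant ligand, in 100 mM Tris-HCl pH 7.5, 80 mM KCl, 4 mM MgCl2, BSA, DTT, yeast tRNA and Tween-20. The apparent Kd is the median of filtered per-cluster binding-curve fits, based on green signal normalised to red-channel RNA signal and control-cluster median Fmax.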

[1] = designed as: ON switch for flavin mononucleotide, no ligand
[2] = ligand present: flavin mononucleotide, designed as: ON switch for flavin mononucleotide
[3] = designed as: OFF switch for flavin mononucleotide, no ligand
[4] = ligand present: flavin mononucleotide, designed as: OFF switch for flavin mononucleotide

Sequence | apparent Kd [1] [nM] | apparent Kd [2] [nM] | apparent Kd [3] [nM] | apparent Kd [4] [nM]
AGUUGAAGGUAGAAGGGUGACAUGAGGAUCACCCAUGUGCGAGCAUCGGACGAAGAUGGCUCGCCACAGGAUAUACCUUCAAUU | 41.2 | 44.4 | – | –
UAUAUGUCAGGAUAUUAAUUAAAAUGGAAUUUAGUUUUAAUUAAGAAGGGACAUGAGGAUCACCCAUGUUCCUC | – | – | 20.9 | 128
GUGUAGAUAGGAUAUACAUGAGUCUAGCGAAGCUAGAUUCUACAUGAGGAUCACCCAUGUAGAAGGGUCUACAC | – | – | 15.9 | 18.5
CCGACCUUGGCAGGAUAUAGACUCGAAGUUGAUCCCGCCGGUGGAGACAUGAGGAUCACCCAUGUCUAGAAGGGCCAGUCGAAA | – | – | 16.2 | 72.9
GUCAGCUCGUGAGGAUAUACAUAAUAUCAAGAUCACAUGAGGAUCACCCAUGUAGAAGGCACGAGCUGAUAAGCACGAAAGUGC | – | – | 12.1 | 102
UUGGACGUCGUAGGAUAUGUAGGCUAUUCCUACAUGAGGAUCACCCAUGUUGACAUGGAAGAAGGACAGAAGGACGAUGUCCAU | 30.4 | 3.85 | – | –
GUGCGUGGCUAGGAUAUUGUGGAGUUUAGUCAGCGAGAAGGCGCCACAUGAGGAUCACCCAUGUGGUGUUGCUC | – | – | 13.1 | 14.7
GGAUAGGACAGAGGAUAUACCGAUAGGAUCUACUAUCGAACAAUUCUCACAUGAGGAUCACCCAUGUAGAAGGCUGUCCUAUCG | – | – | 16.6 | 29.4
UAUCGUGUUCGAGGAUAUGAAACUAGGCCGGGCACUGUAUACCCGCCUGUCUCAGAAGGCGGACAUGAGGAUCACCCAUGUAAA | – | – | 202 | 17.4
CAGGUGUUAGGAUAUCGGAGGUUGAGGCAGACGGGAAUAUUCGAGAAGGAACAUGAGGAUCACCCAUGUAGUAG | – | – | 22.8 | 24.8
AUGAUACAUGAGGAUCACCCAUGUCACCUCACACGAGGAUAUCUGAAUCGAUUAGAUUACGGAGAAGGCGUGGAAA | 66.8 | 20.8 | – | –
AACAAACAUGAGGAUCACCCAUGUGAGGAUAUCGGAUGUACAGCGCAAUUAGAAUUAACGAGAAGGCACACUUA | – | – | 30.6 | 29.1
AAUAACAGAGGAUAUACUGUUUUAUGUAUUUAUUAUUUUAAACAUGAGGAUCACCCAUGUAGAAGGCUGAUUAA | – | – | 30.2 | 27
UUACAGCACGGGUAGGAUAUGUAGGGUGGUACAUGAGGAUCACCCAUGUAUCCACCCUUCUAACGGCAGAAGGGCCUGUCGCUGC | 31.8 | 20.9 | – | –
UUGGGAUGCAAGAAGGGUGACAUGAGGAUCACCCAUGUGUUGUGAAUUCUCGAGAUUUUAUGACCAUAGGAUAUUGCACCGAAC | 28.5 | 12.2 | – | –
UUUGUUGUUGUGAGGAUAUCGUUGUUAUUUUGAAACGAGAAGGCACAUGAGGAUCACCCAUGUUUGUUGAUGGU | – | – | 43.9 | 122
AAAACUGGAGGAUAUACAUGAGGAUCACCCAUGUGUGGAUGGGCUGUGUCGGCGUCAGGUAGAAGGCCACAAAA | – | – | 70 | 130
CUGGUGUGAGGAUAUCAGGACACGUACGCGGGCAUGUCAAAUGAGAAGGCACAUGAGGAUCACCCAUGUGGGAC | – | – | 29.7 | 41.6
GGGAUACACCAGAAGGACAUGAGGAUCACCCAUGUAGGAUAUGGGUACGCCGACAUUGGUCUGCUCUCGGUAGACUUUCCCGAU | 203 | 39.6 | – | –
AUUAAACAUGAGGAUCACCCAUGUCAACAAAGUCGAGGAUAUGGGCAUAUUAUCUUAUAACCAGAAGGCGAAUAAU | 222 | 37 | – | –
GAGCAGUGUAAAUAAACUCAAAUACAUGAGGAUCACCCAUGUAAGGAUAUGCAGUGGAAUACACUGCAGAAGGUACAUCACUGC | – | – | 14.3 | 20.5
ACAGUAUAUGUAGGAUAUCAUUGGCUAGGUAGGUGAGAAGGGCAUAGUACAUGAGGAUCACCCAUGUGUUGGUCCUCGCAGAAA | – | – | 634 | 380
GACCGCGAGGAAGGAUAUGGAGCCUUAAAGGCUCCAGAAGGUCCAUAAAGGACAUGAGGAUCACCCAUGUGGUGAGAAGCGGUC | 1720 | 201 | – | –
GGUACUCAAAGAGUACCAAUACGAACAUGAGGAUCACCCAUGUAGGAUAUGCUACUCAAAGAGUAGCAGAAGGACAUGUGAAAU | – | – | 71.5 | 380
CCAUGCGGAUGAGGAUAUUCAUCCAUGAGGAUAGAAGAAGGCAUACAUGAGGAUCACCCAUGUAUACACAUGAGGAUCCCUUAC | – | – | 128 | 178
UGCUAGUCAGGAUAUACGAACAUGUCGCCAGAUGUCAAGGUACAUGAGGAUCACCCAUGUAGAAGGGACUAGAA | – | – | 39.2 | 107
UUGGACGUCGUAGGAUAUGUAGGAUAUUCCUACAUGAGGAUCACCCAUGUUGACAUGGAAGAAGGCCAGAAGGACGAUGUCCAU | 930 | 100 | – | –
GCGAAUAUGGGUUAGGAUAUGCGCGCAUGUACAUGAGGAUCACCCAUGUUUACGGGCGCCUUUGAGCAGAAGGAGCUAAUCAACGC | 36.5 | 27.6 | – | –

Sequence | apparent Kd [1] [nM] | apparent Kd [2] [nM] | apparent Kd [3] [nM] | apparent Kd [4] [nM]
AAGAAACAUGAGGAUCACCCAUGUCAGGAUAUGCAAAACUGACGAAAGUCAGAAGAAAGCAGAAGGGACUAGAA | – | – | 59.8 | 79.7
CCGGAAAUGCAGGAUAUCGUAUCGGAUACGAUACGAGAAGGGUAUACAUGAGGAUCACCCAUGUGUCCUACCGG | – | – | 18.4 | 22.1
CGUGAAAACAUAGGAUAUUGUUACAUGAGGAUCACCCAUGUCAACCAUUUAUCUCAAAUUGUUGACAAGAAGGAUGAGGUCACG | 118 | 38.9 | – | –
GUGUACAGAGGAUAUACAUAAGCUAGGAAACUAGCAAACUCACAUGAGGAUCACCCAUGUAGAAGGCUGUACAC | – | – | 48 | 257
AGUGCUAUGUAGAAGGCAGAUCUGAUUCAGAUCUGAGGAUAUACAUGAGGAUCACCCAUGUUAUGCACCAGCACGAGAGUGCAG | – | – | 9.24 | 22.6
AAUUCACAUGAGGAUCACCCAUGUCAGGAUAUGGUUUCGCGGGUUUCGGUGCGUGAGGCCAGAAGGGACAGCUA | – | – | 53.3 | 72.4
CUGAUGUGAGGAUAUCUACGCCAUGUCUUUGACAUGGCGCAAGAGAAGGCACAUGAGGAUCACCCAUGUUCUUC | – | – | 62.9 | 723
UCAGGCUUCGAGAAGGACAUGAGGAUCACCCAUGUGCGUGUGAAGCAGCCGUGAGGCUGCAUCAUGUAGGAUAUCGGAGUCUGU | – | – | 92.3 | 554
GUAUGAGCGAUAGGAUAUACUGAGAUUGAAUGGGUAGAAGGAUCACUUGUGUGGAAGACAUGAGGAUCACCCAUGUUACGGGCC | 20.7 | 62.6 | – | –
AUUAUUAAGUUAGGAUAUAGUAAAAUGAUUUAGUUAGAAGGAGCUCACAUGAGGAUCACCCAUGUAAGAGGAUCACCCAUGUAU | – | – | 23.8 | 15.6
GUAAUCAGUAAUAAAAGCCCGGGCGCAGAAGGCCAGACACAUGAGGAUCACCCAUGUAUCCCUAUGGAGGAUAUGUGUCACGUG | 72.8 | 22.9 | – | –
CCAUAAAAGAUCCAUUUUUACAACAUGAGGAUCACCCAUGUGCAGGAUAUCGUGAAAGUAAAAUACGAGAAGGGCAAGAACUGC | – | – | 106 | 130
GAAUGCAGAGGAUAUACGGGACAGCAUCGAAAGAUGCUGAAACAUGAGGAUCACCCAUGUAGAAGGCUGCAGAA | – | – | 73.2 | 154
AGAUACAACCAGAAGGACAUGAGGAUCACCCAUGUAGGAUAUGGGUUACACGUUCCUGUGAAUUGUAACGACGCUACGAAGAGU | 113 | 12.3 | – | –
UAAUAUUUAUAAUAUUAUUACAUUAGAAGGCAAGACAUGUGGAUACAUGAGGAUCACCCAUGUAUUGAGGAUAUAGACAUAUAU | – | – | 14.6 | 21.7
GGGUAGAUCGGAGGAUAUCAUGUAAAUACAUGAGGAUCACCCAUGUCGAUGGAGACAUCGGAGAUUGAGAAGGCCGAUGUACCG | 166 | 8.4 | – | –
ACAUAAUACGAGAAGGGAGUACAUGAGGAUCACCCAUGUGCUCAGAUGUACUCAGGAUAUCGGCUGACGCAAGGUUCAGGGAAU | – | – | 10.9 | 128
CGUGCGUCGACAGGAUAUACAGAUUGGCUCCGGUACAUGAGGAUCACCCAUGUAGAAGGGUCACGCGCGGAUAGAACAUUCUAA | – | – | 9.09 | 40.3
UUAGGAGUUGUAGGAUAUCGGAUAGAAUGUAAACGAGAAGGACAUGAGGAUCACCCAUGUAUUGAAGAGAAGAGAGAGAGAGAG | – | – | 24.5 | 21.1
UGGUACUACGGAGGAUAUCAUGUAUAUACAUGAGGAUCACCCAUGUCGUACGAGAGUACGGAGAUUGAGAAGGCCGUAGUACCU | 38.7 | 16.2 | – | –
GAGUUAUCAGGAUAUACAUGAGGAUCACCCAUGUCGAUCAAUCCCGUGGGAACGCACUGUAGAAGGGAUGUAGU | – | – | 32.5 | 33
AUGUACCUAGGAUAUACAUGAGGAUCACCCAUGUUAACUUUGCAAUCAAGUUAAUAUUGUAGAAGGAGGUGAAA | – | – | 61.5 | 107
UCCGCUCGAGGAUAUACAUGAGGAUCACCCAUGUUUCCCUGUUGUUUGGCCUUAGGAUGUAGAAGGCGACGUUA | – | – | 17.7 | 17.8
UGUCGGAGCAGAGGAUAUUACAUGAGGAUCACCCAUGUAGGAACCAAUAGCUGGAAACAGCAAUGUAAGAAGGCUGCUCCGACA | – | – | 19.6 | 267
AAAAGGCUAGGAUAUACCAGUGGGUGUAAGAACUCAAAGUUACAUGAGGAUCACCCAUGUAGAAGGAGUAAAAU | – | – | 17.1 | 40
GGGUACAUCGGAGGAUAUCAUGUAAAUACAUGAGGAUCACCCAUGUCGAUAGAGACAUCGGAGAUUGAGAAGGCCGAUGUACCG | 41.7 | 300 | – | –
GCCGAACAUGAGGAUCACCCAUGUCCGGGUAGUCAAGGAUAUGGGUAGGCAAUGCCGUGGCCAGAAGGUGGCUAUC | 97.6 | 30.9 | – | –
